Test results published in ChEMBL document CHEMBL1687868, “Bioactive compounds from the fern Lepisorus contortus” (J Nat Prod, 2011).
Active and inactive are the calls of the source. The rule behind the calls is not given here.

Assays:
RAW264.7 = experiment: Inhibition of NO production in mouse RAW264.7 cells at 20 ug/ml after 30 mins by Griess assay; type: functional, cell-based; settings: in the assay text read “after 24 hrs” for “after 30 mins”
How it was run: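 RAW 264.7 cells plated for 24 h. Compound in phenol red-free DMEM added 30 min before LPS (1 µg/mL), then 24 h incubation. Nitrite measured with Griess reagent (1% sulfanilamide, 0.1% N-(1-naphthyl)ethylenediamine in 2.5% H3PO4) at 540 nm, against an NaNO2 standard curve.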

[1] = target: T1, Prostaglandin G/H synthase 2 (Homo sapiens) (UniProt P35354); experiment: Inhibition of human COX2 assessed as PGE2 formation at 10 ug/ml by LC-MS-MS analysis
T1 sequence (whole entry): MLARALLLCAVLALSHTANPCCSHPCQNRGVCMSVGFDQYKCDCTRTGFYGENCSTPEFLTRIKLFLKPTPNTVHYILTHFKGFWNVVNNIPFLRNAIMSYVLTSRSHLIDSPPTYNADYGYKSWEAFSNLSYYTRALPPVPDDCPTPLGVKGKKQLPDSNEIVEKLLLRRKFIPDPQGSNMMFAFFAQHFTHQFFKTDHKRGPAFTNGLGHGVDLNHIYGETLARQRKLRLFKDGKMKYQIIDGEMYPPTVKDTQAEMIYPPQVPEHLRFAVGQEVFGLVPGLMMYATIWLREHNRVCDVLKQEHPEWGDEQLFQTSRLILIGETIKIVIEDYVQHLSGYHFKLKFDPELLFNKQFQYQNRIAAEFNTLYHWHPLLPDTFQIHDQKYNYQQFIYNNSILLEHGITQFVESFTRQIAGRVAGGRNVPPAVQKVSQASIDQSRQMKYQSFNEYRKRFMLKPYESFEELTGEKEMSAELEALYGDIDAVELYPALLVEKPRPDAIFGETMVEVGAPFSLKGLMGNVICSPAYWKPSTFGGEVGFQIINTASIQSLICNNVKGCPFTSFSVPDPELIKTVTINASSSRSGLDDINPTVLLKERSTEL
How it was run: (§1)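 COX-1 (ovine) or COX-2 (human), 0.2 µg, activated in Tris-HCl pH 8.0 with hematin (1 µM final) and L-epinephrine (2 mM final). Test solution preincubated 10 min at 37 °C. Reaction started with arachidonic acid (5 µM final), stopped with HCl after 2 min. d4-PGE2 added as internal standard and PGE2 extracted with […] for LC-MS.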

Aromatase = target: T2, Aromatase (Homo sapiens, UniProt P11511); experiment: Inhibition of aromatase preincubated with 2.6 mM NADP+ for 10 mins before substrate addition measured after 30 mins by fluorescence assay
T2 sequence (P11511 whole entry): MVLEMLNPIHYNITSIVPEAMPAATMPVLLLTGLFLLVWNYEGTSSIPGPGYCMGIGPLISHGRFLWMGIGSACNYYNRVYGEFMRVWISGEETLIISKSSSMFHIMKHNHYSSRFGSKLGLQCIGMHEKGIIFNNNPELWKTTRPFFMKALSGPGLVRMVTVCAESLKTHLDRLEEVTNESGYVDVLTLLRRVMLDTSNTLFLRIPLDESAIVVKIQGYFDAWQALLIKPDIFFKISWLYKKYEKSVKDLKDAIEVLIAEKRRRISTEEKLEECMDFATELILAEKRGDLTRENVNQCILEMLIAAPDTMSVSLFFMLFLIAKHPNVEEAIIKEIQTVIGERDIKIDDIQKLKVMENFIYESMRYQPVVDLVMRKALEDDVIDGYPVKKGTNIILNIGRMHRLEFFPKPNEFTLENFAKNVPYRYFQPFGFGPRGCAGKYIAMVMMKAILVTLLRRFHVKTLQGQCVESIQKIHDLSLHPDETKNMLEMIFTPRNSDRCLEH
How it was run: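 Compounds preincubated 10 min at 37 °C with NADPH-regenerating system (2.6 mM NADP+, 7.6 mM glucose 6-phosphate, G6PDH, MgCl2, albumin; 50 mM K phosphate pH 7.4). CYP19 with 0.4 µM dibenzylfluorescein then added for 30 min at 37 °C. Stopped with 2 N NaOH and held a further 2 h at 37 °C. Fluorescence read at ex 485/em 530. Five concentrations; three independent experiments in duplicate.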

[2] = target: T3, Prostaglandin G/H synthase 1 (Ovis aries) (UniProt P05979); experiment: Inhibition of ovine COX1 assessed as PGE2 formation at 10 ug/ml by LC-MS-MS analysis; how it was run: as §1
T3 sequence (whole entry): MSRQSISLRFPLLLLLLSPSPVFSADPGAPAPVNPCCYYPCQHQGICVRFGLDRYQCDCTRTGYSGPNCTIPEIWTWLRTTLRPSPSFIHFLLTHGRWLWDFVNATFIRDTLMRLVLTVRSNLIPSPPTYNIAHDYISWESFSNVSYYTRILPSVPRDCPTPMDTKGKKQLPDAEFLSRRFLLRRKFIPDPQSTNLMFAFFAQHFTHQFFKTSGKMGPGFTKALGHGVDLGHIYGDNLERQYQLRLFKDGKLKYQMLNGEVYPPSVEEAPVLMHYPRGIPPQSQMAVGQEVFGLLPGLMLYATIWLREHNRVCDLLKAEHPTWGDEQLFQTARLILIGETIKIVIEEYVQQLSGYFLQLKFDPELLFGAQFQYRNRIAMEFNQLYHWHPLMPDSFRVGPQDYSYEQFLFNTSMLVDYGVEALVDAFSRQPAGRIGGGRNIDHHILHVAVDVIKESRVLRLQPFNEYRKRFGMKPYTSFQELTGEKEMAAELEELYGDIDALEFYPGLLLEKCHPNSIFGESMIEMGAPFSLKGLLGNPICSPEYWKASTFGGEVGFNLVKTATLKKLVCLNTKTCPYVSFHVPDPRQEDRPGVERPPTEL

[3] = Cytotoxicity against mouse Hepa-1c1c7 cells assessed as cell growth inhibition at 20 ug/ml after 72 hrs by sulforhodamine B assay; type: cell-based; settings: hepa-1c1c7, 72 h
How it was run: (§2)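 Cells held in medium with 10% heat-inactivated FBS and penicillin/streptomycin/amphotericin B (Hepa1c1c7 in α-MEM; MCF-7 in MEME plus 10 mg/L insulin). Samples added in triplicate, 37 °C, 5% CO2, 72 h. Cells fixed with cold 20% TCA at 4 °C for 30 min, stained with 0.4% sulforhodamine B, dye dissolved in 10 mM Tris pH 10, OD read at 515 nm. Growth given as % of 10% aqueous DMSO control.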

MCF7 = experiment: Cytotoxicity against human MCF7 cells assessed as cell growth inhibition at 20 ug/ml after 72 hrs by sulforhodamine B assay; type: functional, cell-based; how it was run: as §2
[4] = Inhibition of TNF-alpha-induced NFkappaB activation in human HEK293 cells after 6 hrs by luciferase reporter gene assay; type: cell-based; settings: HEK293, 6 h

Row | SMILES | inhibition (RAW264.7) | inhibition [1] | IC50 (Aromatase) | inhibition [2] | Activity [3] | Activity (MCF7) | IC50 [4]
1 | O=C(/C=C/c1ccc(O)c(O)c1)OC[C@H]1O[C@@H](OCCc2ccc(O)c(O)c2)[C@H](O[C@@H]2OC[C@](O)(CO)[C@H]2O)[C@@H](O)[C@@H]1O | inactive | inactive | 32.3 µM | inactive | Non-toxic | Not toxic | 
2 | O=C(/C=C/c1ccc(O)c(O)c1)OC[C@H]1O[C@@H](OCCc2ccc(O)c(O)c2)[C@H](O)[C@@H](O)[C@@H]1O [CALCEOLARIOSIDE B] | inactive | inactive | 35.3 µM | inactive | Non-toxic | Not toxic | 
3 | O=C(/C=C/c1ccc(O)c(O)c1)O[C@H]1[C@H](O)[C@@H](O[C@@H]2OC[C@](O)(CO)[C@H]2O)[C@H](OCCc2ccc(O)cc2)O[C@@H]1CO | inactive | inactive | 30.7 µM | inactive | Non-toxic | Not toxic | 
4 | O=c1c(O[C@@H]2O[C@H](CO)[C@@H](O)[C@H](O)[C@H]2O)c(-c2ccc(O)c(O)c2)oc2cc(O)cc(O)c12 [ISOQUERCETIN] | inactive | inactive |  | inactive | Non-toxic | Not toxic | 
5 | O=C(/C=C/c1ccc(O)c(O)c1)O[C@H]1[C@H](O)[C@@H](O[C@@H]2OC[C@](O)(CO)[C@H]2O)[C@H](OCCc2ccc(O)c(O)c2)O[C@@H]1CO [FUCATOSIDE A] | inactive | inactive |  | inactive | Non-toxic | Not toxic | 
6 | Cc1ccc(S(=O)(=O)N[C@@H](Cc2ccccc2)C(=O)CCl)cc1 [TPCK] |  |  |  |  |  |  | 3.76 µM
7 | COc1c(-c2ccc(O)cc2)oc2cc(O[C@@H]3O[C@H](CO)[C@@H](O)[C@H](O)[C@H]3O)cc(O)c2c1=O | inactive | inactive |  | inactive | Non-toxic | Not toxic | 
8 | COc1cc([C@@H](O)[C@@H](CO)Oc2ccc(/C=C/CO)cc2OC)ccc1O (relative stereo) | inactive | inactive |  | inactive | Non-toxic | Not toxic | 
9 | O=C(/C=C/c1ccc(O)c(O)c1)O[C@H]1[C@H](O)[C@@H](CO)O[C@@H](OCCc2ccc(O)cc2)[C@@H]1O[C@@H]1OC[C@](O)(CO)[C@H]1O | inactive | inactive |  | inactive | Non-toxic | Not toxic | 
10 | OC[C@H]1O[C@@H](OCCc2ccc(O)c(O)c2)[C@H](O)[C@@H](O)[C@@H]1O | inactive | inactive |  | inactive | Non-toxic | Not toxic | 
11 | O=C(/C=C/c1ccc(O)c(O)c1)O[C@H]1[C@H](O)[C@@H](CO)O[C@@H](OCCc2ccc(O)c(O)c2)[C@@H]1O[C@@H]1OC[C@](O)(CO)[C@H]1O | inactive | inactive | 26.8 µM | inactive | Non-toxic | Not toxic | 
12 | COc1c(-c2ccc(O)cc2)oc2cc(O[C@@H]3O[C@H](CO[C@@H]4O[C@@H](C)[C@H](O)[C@@H](O)[C@H]4O)[C@@H](O)[C@H](O)[C@H]3O)cc(O)c2c1=O | inactive | inactive |  | inactive | Non-toxic | Not toxic | 
13 | O=c1ccn([C@@H]2O[C@H](CO)[C@@H](O)[C@@H]2O)c(=O)[nH]1 [ARAURIDINE] | inactive | inactive |  | inactive | Non-toxic | Not toxic | 
14 | COc1c(-c2ccc(O)c(O)c2)oc2cc(O[C@@H]3O[C@H](CO)[C@@H](O)[C@H](O)[C@H]3O)cc(O)c2c1=O [TRANSILIN] | inactive | inactive |  | inactive | Non-toxic | Not toxic | 
15 | COc1c(-c2ccc(O)cc2)oc2cc(O[C@@H]3O[C@H](CO[C@@H]4O[C@@H](CO)[C@H](O)[C@H]4O)[C@@H](O)[C@H](O)[C@H]3O)cc(O)c2c1=O | inactive | inactive |  | inactive | Non-toxic | Not toxic | 
16 | COc1c(-c2ccc(O)c(O)c2)oc2cc(O[C@@H]3O[C@H](CO[C@@H]4O[C@@H](C)[C@H](O)[C@@H](O)[C@H]4O)[C@@H](O)[C@H](O)[C@H]3O)cc(O)c2c1=O | inactive | inactive |  | inactive | Non-toxic | Not toxic | 
